Measured values taken from ChEMBL document CHEMBL1138863, “Synthesis, in vitro antiviral evaluation, and stability studies of novel alpha-borano-nucleotide analogues of 9-[2-(phosphonomethoxy)ethyl]adenine and (R)-9-[2-(phosphonomethoxy)propyl]adenine” (J Med Chem, 2006).

Experiments:
[1] = test system: Human immunodeficiency virus 1; test: Antiviral activity against HIV1 in MAGI-CCR5 cells; type: functional, organism-based; conditions: Human immunodeficiency virus 1, MAGI-CCR5
[2] = Cytotoxicity against MAGI-CCR5 cells; type: cell-based; conditions: human
How it was run: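 MAGI-CCR5 cells (10^4 cells/well) were exposed to 0-400 µM compound, 4 h before mock/HIV-1 spinoculation and then throughout a 2-day culture. CC50 is the concentration inhibiting cell proliferation by 50%.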

[3] = test system: Vesicular stomatitis virus; test: Antiviral activity against vesicular somatitis virus in HEL cells; type: functional, organism-based
[4] = Cytotoxicity against HEL cells; type: cell-based; conditions: human
Human alphaherpesvirus 1 [5] = test: (§1) Antiviral activity against HSV1 KOS in HEL cells; type: functional, organism-based; conditions: Human alphaherpesvirus 1, KOS
Human alphaherpesvirus 1 [6] = test: as §1; type: functional, organism-based; conditions: Human alphaherpesvirus 1, KOS; remark: listed apart in the source
Vaccinia virus = test: Antiviral activity against vaccinia virus in HEL cells; type: functional, organism-based; conditions: Orthopoxvirus vaccinia
Human alphaherpesvirus 2 = test: Antiviral activity against HSV2 in HEL cells; type: functional, organism-based; conditions: Human alphaherpesvirus 2, HEL
Punta Toro virus = test: Antiviral activity against Punta Toro virus in Vero cells; type: functional, organism-based
Human respirovirus 3 = test: Antiviral activity against para influenza 3 virus in Vero cells; type: functional, organism-based; conditions: Human respirovirus 3, Vero
Sindbis virus = test: Antiviral activity against Sindbis virus in Vero cells; type: functional, organism-based
[7] = Cytotoxicity against HeLa cells; type: cell-based; conditions: human
[8] = Cytotoxicity against Vero cells; type: cell-based; conditions: chlorocebus sabaeus
[9] = test system: Mammalian orthoreovirus 1; test: Antiviral activity against reovirus 1 in Vero cells; type: functional, organism-based; conditions: Mammalian orthoreovirus 1, Vero
[10] = test system: Respiratory syncytial virus; test: Antiviral activity against RSV in HeLa cells; type: functional, organism-based; conditions: human respiratory syncytial virus
Coxsackievirus B4 = test: Antiviral activity against Coxsackie B4 virus in HeLa cells; type: functional, organism-based; conditions: Enterovirus B
[11] = Stability in RPMI-1640 medium; type: ADME
How it was run: (§2)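 Compound diluted to 0.1 mM final in RPMI 1640 or culture medium (RPMI 1640 + 10% heat-inactivated FCS), incubated 37 °C; aliquots frozen at -80 °C and analysed by on-line cleaning HPLC (C18, TEAB/acetonitrile gradient, 260 nm); half-lives calculated.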

[12] = Stability in pH 9.0 buffer at 37 degC after 72 hrs; type: physicochemical; conditions: pH 9, 72 h
How it was run: (§3)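 Compound at 0.1 mM final in buffer (pH 1.2, 5.2, 7.4, 8.1, 9.0 or 11.5) at 37 °C up to 72 h; aliquots frozen at -80 °C, analysed by reverse-phase HPLC (TEAB/acetonitrile gradient, 260 nm); "stable" = less than 5% decomposition after 72 h.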

[13] = Stability in pH 11.5 buffer at 37 degC after 72 hrs; type: physicochemical; conditions: pH 11.5, 72 h; how it was run: as §3
[14] = Stability in pH 1.2 buffer at 37 degC after 72 hrs; type: physicochemical; conditions: pH 1.2, 72 h; how it was run: as §3
[15] = Stability in pH 7.4 buffer at 37 degC after 72 hrs; type: physicochemical; conditions: pH 7.4, 72 h; how it was run: as §3
[16] = Stability in pH 8.1 buffer at 37 degC after 72 hrs; type: physicochemical; conditions: pH 8.1, 72 h; how it was run: as §3
[17] = Stability in CEM-SS cell extracts; type: physicochemical, cell-based; conditions: human
How it was run: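 CEM-SS cells were washed in PBS, resuspended at 30 × 10^6 cells/mL in 10 mM Tris-HCl, 140 mM KCl (pH 7.4), sonicated and cleared at 10 000g. The supernatant (soluble protein 3 mg/mL) was spiked to a final 0.1 mM compound and incubated at 37 °C. Samples were drawn over time, frozen at -80 °C, and analysed by on-line cleaning reverse-phase HPLC (TEAB gradient, 260 nm). Half-life was calculated.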

[18] = Stability in pH 5.2 buffer at 37 degC after 72 hrs; type: physicochemical; conditions: pH 5.2, 72 h; how it was run: as §3
Hepatitis C virus = test: Antiviral activity against HCV in Huh5-2 cells by subgenomic replicon assay; type: functional, organism-based, Hepacivirus hominis; conditions: Huh-5-2
How it was run: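 Huh-5-2 cells bearing HCV genotype 1b subgenomic replicon I389luc-ubi-neo/NS3-3'/5.1, seeded 7000 cells/well, adhered 24 h, then five 5-fold dilutions from 100 µM in medium lacking G418 for 72 h at 37 °C, 5% CO2. Interferon alfa 2a (500 IU) positive control. Firefly luciferase read as % of untreated cultures; EC50 calculated.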

[19] = Stability in culture medium (RPMI+FBS); type: physicochemical; conditions: bovine; how it was run: as §2
[20] = Cytotoxicity against Huh5-2 cells; type: cell-based, Huh-5-2; conditions: human
How it was run: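 Parallel Huh-5-2 cultures (7000 cells/well) given five 5-fold compound dilutions from 100 µM without G418; proliferation measured 3 days after addition by MTS bioreduction to formazan, read in a plate reader.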

| Structure (SMILES) | EC50 [1] [µM] | CC50 [2] [µM] | EC50 [3] [µM] | CC50 [4] [µM] | EC50 (Human alphaherpesvirus 1 [5]) [µM] | EC50 (Human alphaherpesvirus 1 [6]) [µM] | EC50 (Vaccinia virus) [µM] | EC50 (Human alphaherpesvirus 2) [µM] | EC50 (Punta Toro virus) [µM] | EC50 (Sindbis virus) [µM] | CC50 [7] [µM] | CC50 [8] [µM] | EC50 [9] [µM] | EC50 [10] [µM] | EC50 (Coxsackievirus B4) [µM] | half-life [11] [h] | Stability [12] | Stability [13] | Stability [14] | Stability [15] | also measured |
| --- | --- | --- | --- | --- | --- | --- | --- | --- | --- | --- | --- | --- | --- | --- | --- | --- | --- | --- | --- | --- | --- |
| Cc1cn([C@H]2C[C@H](N=[N+]=[N-])[C@@H](CO)O2)c(=O)[nH]c1=O [ZIDOVUDINE] | 0.025 | > 400 | – | – | – | – | – | – | – | – | – | – | – | – | – | – | – | – | – | – | – |
| Nc1nc2c(ncn2COCCO)c(=O)[nH]1 [ACYCLOVIR] | – | – | > 500 | > 500 | 0.48 | 12 | 300 | 0.48 | – | – | – | – | – | – | – | – | – | – | – | – | – |
| Cc1cn([C@H]2C=C[C@@H](CO)O2)c(=O)[nH]c1=O [STAVUDINE] | 0.062 | > 400 | – | – | – | – | – | – | – | – | – | – | – | – | – | – | – | – | – | – | – |
| NC(=O)c1ncn([C@@H]2O[C@H](CO)[C@@H](O)[C@H]2O)n1 [RIBAVIRIN] | – | – | > 500 | > 500 | 300 | > 500 | 100 | > 500 | 100 | > 500 | > 500 | > 500 | 100 | 12 | > 500 | – | – | – | – | – | EC50 (Human respirovirus 3): 300 µM |
| Nc1ncnc2c1ncn2C[C@H](O)CO [(S)-DHPA] | – | – | – | – | – | – | – | – | > 500 | > 500 | > 500 | > 500 | > 500 | > 500 | > 500 | – | – | – | – | – | EC50 (Human respirovirus 3): > 500 µM |
| BP(=O)(O)CO[C@H](C)Cn1cnc2c(N)ncnc21 | > 400 | > 400 | – | > 200 | > 200 | 120 | – | > 200 | > 200 | > 200 | > 200 | > 200 | > 200 | > 200 | > 200 | > 72 | Stable | Stable | Stable | Stable | Stability [16]: Stable; half-life [17]: 24 h; Stability [18]: Stable; EC50 (Hepatitis C virus): > 33 µM; half-life [19]: 1.3 h; CC50 [20]: > 200 µM |
| C[C@H](Cn1cnc2c(N)ncnc21)OCP(=O)(O)O [TENOFOVIR ANHYDROUS] | 0.35 | > 400 | – | – | – | – | – | – | – | – | – | – | – | – | – | > 72 | Stable | Stable | Stable | Stable | Stability [16]: Stable; half-life [17]: > 72 h; Stability [18]: Stable; half-life [19]: > 72 h |
| O=c1[nH]c(=O)n([C@H]2C[C@H](O)[C@@H](CO)O2)cc1/C=C/Br [BRIVUDINE] | – | – | > 500 | > 500 | 0.096 | 300 | 2.4 | 300 | > 500 | > 500 | > 500 | > 500 | > 500 | > 500 | > 500 | – | – | – | – | – | EC50 (Human respirovirus 3): > 500 µM |
| C[C@H](Cn1cnc2c(N)ncnc21)OC[PH](=O)O | > 400 | > 400 | > 200 | > 200 | > 200 | > 200 | > 200 | > 200 | > 200 | > 200 | > 200 | > 200 | > 200 | > 200 | > 200 | > 72 | Stable | Stable | Stable | Stable | Stability [16]: Stable; Stability [18]: Stable; EC50 (Human respirovirus 3): > 200 µM; EC50 (Hepatitis C virus): > 33 µM; half-life [19]: > 72 h; CC50 [20]: > 200 µM |
| Nc1ncnc2c1ncn2CCOCP(=O)(O)O [ADEFOVIR] | 5.04 | > 400 | – | – | – | – | – | – | – | – | – | – | – | – | – | > 72 | Stable | Stable | Stable | Stable | Stability [16]: Stable; half-life [17]: > 72 h; Stability [18]: Stable; half-life [19]: > 72 h |
| Nc1nc2c(ncn2COC(CO)CO)c(=O)[nH]1 [GANCICLOVIR] | – | – | > 100 | > 100 | 0.019 | 0.48 | > 100 | 0.032 | – | – | – | – | – | – | – | – | – | – | – | – | – |
| BP(=O)(O)COCCn1cnc2c(N)ncnc21 | > 400 | > 400 | – | > 200 | > 200 | > 200 | – | > 200 | > 200 | > 200 | > 200 | > 200 | > 200 | > 200 | > 200 | > 72 | Stable | Stable | Stable | Stable | Stability [16]: Stable; half-life [17]: 48 h; Stability [18]: Stable; EC50 (Hepatitis C virus): > 33 µM; half-life [19]: 5.3 h; CC50 [20]: > 200 µM |
| Nc1ncnc2c1ncn2CCOC[PH](=O)O | > 400 | > 400 | > 200 | > 200 | > 200 | 120 | > 200 | 120 | > 200 | > 200 | > 200 | > 200 | > 200 | > 200 | > 200 | > 72 | Stable | Stable | Stable | Stable | Stability [16]: Stable; half-life [17]: > 72 h; Stability [18]: Stable; EC50 (Human respirovirus 3): > 200 µM; EC50 (Hepatitis C virus): > 33 µM; half-life [19]: > 72 h; CC50 [20]: > 200 µM |
